Data set [1] relates to Klebsiella pneumoniae. Nature of the data set: Antibacterial activity against Klebsiella pneumoniae ATCC 2146 expressing NDM1 gene after 16 hrs by broth microdilution assay. It is filed as organism-based. The following applies: […]. (In general: In broth dilution the organism is exposed to a series of concentrations in liquid medium.)
Data set [2] relates to Staphylococcus aureus. Nature of the data set: Inhibition of biofilm formation in methicillin-resistant Staphylococcus aureus ATCC 43300 after 24 hrs by crystal violet staining based method. Format: functional, organism-based. The following applies: for IC50: ATCC 43300, 24 h. An outline of the steps:
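Read-out is the IC50, taken as the compound concentration that inhibits 50% of MRSA 43300 biofilm formation.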

Data set [3] relates to Acinetobacter baumannii. Nature of the data set: Antibacterial activity against Acinetobacter baumannii isolate 5075 after 16 hrs by broth microdilution assay. Format: organism-based.
Data set [4] relates to Acinetobacter baumannii. Nature of the data set: Antibacterial activity against Acinetobacter baumannii ATCC 17978 after 16 hrs by broth microdilution assay. Format: organism-based.
Data set [5] relates to Acinetobacter baumannii. Description: Antibacterial activity against Acinetobacter baumannii ATCC 19606 after 16 hrs by broth microdilution assay. The following applies: […]. It is filed as organism-based, ATCC 19606 = CIP 70.34 = JCM 6841.
In data set [6] the test system is Escherichia coli. Description: Antibacterial activity against Escherichia coli ATCC 25922 after 16 hrs by broth microdilution assay. It is filed as organism-based.
Data set [7] relates to Acinetobacter baumannii. Nature of the data set: Antibacterial activity against Acinetobacter baumannii isolate 3941 after 16 hrs by broth microdilution assay. Format: organism-based.
Data set [8] concerns Escherichia coli. Description: Antibacterial activity against Escherichia coli ATCC 25922 expressing mcr1 gene after 16 hrs by broth microdilution assay. Format: organism-based. The following applies: in vitro.
Data set [9] relates to Acinetobacter baumannii. Nature of the data set: Antibacterial activity against Acinetobacter baumannii isolate 4106 after 16 hrs by broth microdilution assay. It is filed as organism-based.
Data set [10] relates to Staphylococcus aureus. Description: Antibacterial activity against methicillin-resistant Staphylococcus aureus ATCC 43300 after 16 hrs by broth microdilution assay. It is filed as functional. The following applies: ATCC 43300, 16 h.
Data set [11] relates to Acinetobacter baumannii. Description: Antibacterial activity against Acinetobacter baumannii ATCC 17978 expressing mcr1 gene after 16 hrs by broth microdilution assay. Format: organism-based. The following applies: in vitro.
The subject of data set [12] is Klebsiella pneumoniae. Description: Antibacterial activity against Klebsiella pneumoniae isolate C3 after 16 hrs by broth microdilution assay. As to conditions: […].
Data set [13] has as its system Klebsiella pneumoniae. Description: Antibacterial activity against Klebsiella pneumoniae isolate B9 after 16 hrs by broth microdilution assay. As to conditions: in vivo.

Our source for the MIC, IC50 and Activity values is ChEMBL document CHEMBL4196121, “Meridianin D Analogues Display Antibiofilm Activity against MRSA and Increase Colistin Efficacy in Gram-Negative Bacteria” (ACS Med Chem Lett, 2018).

The source made the active and inactive calls. No cut-off for these calls is given here.

In general, IC50 refers to the midpoint of a concentration-inhibition curve. Read a high IC50 as weaker potency. As to `Cl.Cn1cc(-c2ccnc(N)n2)c2ccc(Br)cc21`, the MIC with Klebsiella pneumoniae [1], in the data set on Acinetobacter baumannii [3], against Acinetobacter baumannii [4], in the data set with Acinetobacter baumannii [5], with Escherichia coli [6] and with Acinetobacter baumannii [7] was greater than 200 µM in each case. For the same compound, the MIC in the data set on Escherichia coli [8] is greater than 200 µM; against Acinetobacter baumannii [9] it was greater than 200 µM; against Staphylococcus aureus [10], 200 µM; in the data set with Acinetobacter baumannii [11] it was greater than 200 µM; in the data set with Klebsiella pneumoniae [12], greater than 200 µM; in the data set with Klebsiella pneumoniae [13] it was greater than 200 µM. For the same compound, in the data set with Staphylococcus aureus [2], the IC50 is 59.6 µM.
Take `Cl.Nc1nccc(-c2c[nH]c3cc(F)ccc23)n1`: the MIC in the data set on Klebsiella pneumoniae [1], against Acinetobacter baumannii [3], in the data set with Acinetobacter baumannii [4], against Acinetobacter baumannii [5], against Escherichia coli [6] and in the data set with Acinetobacter baumannii [7] was greater than 200 µM throughout. The MIC against Escherichia coli [8], in the data set on Acinetobacter baumannii [9], against Acinetobacter baumannii [11], against Klebsiella pneumoniae [12] and against Klebsiella pneumoniae [13] was greater than 200 µM throughout. The compound further registered an IC50 in the data set with Staphylococcus aureus [2] greater than 100 µM.
Regarding `Cl.Nc1nccc(-c2c[nH]c3ccc(Cl)cc23)n1`, the MIC in the data set with Klebsiella pneumoniae [1], against Acinetobacter baumannii [3], against Acinetobacter baumannii [4], with Acinetobacter baumannii [5], against Escherichia coli [6] and in the data set on Acinetobacter baumannii [7] was greater than 200 µM throughout. The MIC in the data set on Escherichia coli [8], against Acinetobacter baumannii [9], in the data set on Acinetobacter baumannii [11], in the data set with Klebsiella pneumoniae [12] and against Klebsiella pneumoniae [13] was greater than 200 µM throughout. For the same compound, in the data set on Staphylococcus aureus [2], the outcome was inactive.
As for `Cl.Nc1nccc(-c2c[nH]c3ccc(F)cc23)n1`, the MIC in the data set on Klebsiella pneumoniae [1], with Acinetobacter baumannii [3], with Acinetobacter baumannii [4], in the data set with Acinetobacter baumannii [5], against Escherichia coli [6] and against Acinetobacter baumannii [7] was greater than 200 µM throughout. The MIC in the data set with Escherichia coli [8], in the data set with Acinetobacter baumannii [9], with Acinetobacter baumannii [11], with Klebsiella pneumoniae [12] and in the data set with Klebsiella pneumoniae [13] was greater than 200 µM in each case. Besides, the IC50 with Staphylococcus aureus [2] was greater than 100 µM.
Consider `Cc1ccc(S(=O)(=O)n2cc(C(=O)/C=C/N(C)C)c3ccc(F)cc32)cc1`, for which the result in the data set on Staphylococcus aureus [2] was Active.
As to `CCCn1cc(-c2ccnc(N)n2)c2ccc(I)cc21.Cl`, the MIC against Klebsiella pneumoniae [1], in the data set on Acinetobacter baumannii [3], against Acinetobacter baumannii [4], against Acinetobacter baumannii [5], against Escherichia coli [6] and with Acinetobacter baumannii [7] was greater than 200 µM each time. For the same compound, the MIC in the data set with Escherichia coli [8], with Acinetobacter baumannii [9], against Acinetobacter baumannii [11], against Klebsiella pneumoniae [12] and in the data set with Klebsiella pneumoniae [13] was greater than 200 µM throughout. Also, the outcome with Staphylococcus aureus [2] was inactive.
As for `CCNc1nccc(-c2cn(C)c3cc(Br)ccc23)n1.Cl`, the MIC in the data set with Klebsiella pneumoniae [1], in the data set on Acinetobacter baumannii [3], against Acinetobacter baumannii [4], against Acinetobacter baumannii [5], in the data set with Escherichia coli [6] and in the data set with Acinetobacter baumannii [7] was greater than 200 µM each time. Further, the MIC against Escherichia coli [8], against Acinetobacter baumannii [9], in the data set with Acinetobacter baumannii [11], in the data set on Klebsiella pneumoniae [12] and in the data set on Klebsiella pneumoniae [13] was greater than 200 µM throughout. The outcome with Staphylococcus aureus [2] was inactive.
Take `CCCCn1cc(-c2ccnc(N)n2)c2ccc(Br)cc21.Cl`: the MIC against Klebsiella pneumoniae [1], in the data set on Acinetobacter baumannii [3], in the data set on Acinetobacter baumannii [4], with Acinetobacter baumannii [5], in the data set with Escherichia coli [6] and against Acinetobacter baumannii [7] was greater than 200 µM throughout. For the same compound, the MIC with Escherichia coli [8], against Acinetobacter baumannii [9], in the data set with Acinetobacter baumannii [11], with Klebsiella pneumoniae [12] and against Klebsiella pneumoniae [13] was greater than 200 µM in each case. This compound displayed an IC50 in the data set on Staphylococcus aureus [2] greater than 100 µM.
Regarding `CC(C)Cn1cc(-c2ccnc(N)n2)c2ccc(Br)cc21.Cl`, the MIC against Klebsiella pneumoniae [1], in the data set with Acinetobacter baumannii [3], in the data set with Acinetobacter baumannii [4], in the data set on Acinetobacter baumannii [5], in the data set with Escherichia coli [6] and in the data set on Acinetobacter baumannii [7] was greater than 200 µM each time. Further, the MIC against Escherichia coli [8], against Acinetobacter baumannii [9], with Acinetobacter baumannii [11], in the data set on Klebsiella pneumoniae [12] and against Klebsiella pneumoniae [13] was greater than 200 µM each time. Further, the IC50 in the data set on Staphylococcus aureus [2] is greater than 100 µM.
Consider `Cl.Cn1cc(-c2ccnc(N)n2)c2cc(Br)ccc21`, for which the MIC in the data set on Klebsiella pneumoniae [1], with Acinetobacter baumannii [3], in the data set with Acinetobacter baumannii [4], against Acinetobacter baumannii [5], against Escherichia coli [6] and in the data set with Acinetobacter baumannii [7] was greater than 200 µM in each case. In addition, the MIC in the data set with Escherichia coli [8], against Acinetobacter baumannii [9], in the data set on Acinetobacter baumannii [11], against Klebsiella pneumoniae [12] and against Klebsiella pneumoniae [13] was greater than 200 µM in each case. Moreover, in the data set on Staphylococcus aureus [2], the IC50 was greater than 100 µM.
With `Cc1ccc(S(=O)(=O)n2cc(C(=O)/C=C/N(C)C)c3ccc(I)cc32)cc1`, the result in the data set on Staphylococcus aureus [2] was Active.
As to `CCCCCn1cc(-c2ccnc(N)n2)c2cc(Br)ccc21.Cl`, the MIC with Klebsiella pneumoniae [1], in the data set with Acinetobacter baumannii [3], in the data set on Acinetobacter baumannii [4], against Acinetobacter baumannii [5], against Escherichia coli [6] and in the data set on Acinetobacter baumannii [7] was greater than 200 µM each time. Further, the MIC against Escherichia coli [8], against Acinetobacter baumannii [9], against Acinetobacter baumannii [11], against Klebsiella pneumoniae [12] and against Klebsiella pneumoniae [13] was greater than 200 µM in each case. This compound gave an IC50 in the data set with Staphylococcus aureus [2] greater than 100 µM.
In the data set on Staphylococcus aureus [2], `Nc1nccc(-c2c[nH]c3cccc(Br)c23)n1` showed an IC50 greater than 100 µM.
`Nc1nccc(-c2c[nH]c3c(Br)cccc23)n1` had an IC50 in the data set with Staphylococcus aureus [2] of 99.8 µM.
Take `Cl.Nc1nccc(-c2cn(Cc3ccccc3)c3ccc(Br)cc23)n1`: the MIC in the data set on Klebsiella pneumoniae [1], against Acinetobacter baumannii [3], in the data set with Acinetobacter baumannii [4], against Acinetobacter baumannii [5], in the data set on Escherichia coli [6] and in the data set on Acinetobacter baumannii [7] was greater than 200 µM in each case. Further, the MIC against Escherichia coli [8], in the data set on Acinetobacter baumannii [9], against Acinetobacter baumannii [11], with Klebsiella pneumoniae [12] and against Klebsiella pneumoniae [13] was greater than 200 µM throughout.
